Test results published in ChEMBL document CHEMBL1811784, “Synthesis and SERCA activities of structurally simplified cyclopiazonic acid analogues” (Bioorg Med Chem, 2011).

test: Inhibition of Heliothis virescens SERCA expressed in Sf9 cells assessed as ATP depletion measured after 60 mins by luciferin/luciferase coupled reporter gene assay
Method in brief: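 Microsomal membranes from Sf9 cells coinfected with baculovirus carrying full-length H. virescens SERCA (aa 2-1000), MOI 0.3, harvested after 3 days. 0.4 µg/mL enzyme with 0.05 mM ATP, inhibitor 3.2 nM–50 µM final, MOPS pH 7.5 buffer with Mg2+, Ca2+/EGTA, A23187. Remaining ATP read by luciferin/luciferase luminescence. Quadruplicates, normalized, sigmoid fit for IC50. Luciferase-only counterscreen run without SERCA.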

**Q.** With `CC(O)=C1C(=O)[C@H]2[C@H]3CCCC[C@H]3C(C)(C)N2C1=O` (mixture of isomers) as the molecule, how does the IC50 read?
**A.** Its IC50 is 19.9 µM.

**Q.** Which IC50 does the source give for `C/C(O)=C1\C(=O)[C@@H]2[C@H]3[C@@H]4C(=O)N(C)c5cccc(c54)C[C@H]3C(C)(C)N2C1=O` [SPERADINE A] here?
**A.** Its IC50 is 8 µM.

**Q.** With `CC(O)=C1C(=O)C2c3ccccc3C(C)(C)N2C1=O` (mixture of isomers) as the molecule, how does the IC50 read?
**A.** Its IC50 is greater than 50 µM.

**Q.** With `CC(C)(C)c1cc(O)c(C(C)(C)C)cc1O` as the molecule, how does the IC50 read?
**A.** Its IC50 is 0.13 µM.

**Q.** Which IC50 does the source give for `C/C(O)=C1\C(=O)[C@@H]2[C@H]3c4c[nH]c5cccc(c45)C[C@@H]3C(C)(C)N2C1=O` here?
**A.** The IC50 was 5 µM.

**Q.** For `CC(O)=C1C(=O)C2Cc3ccccc3C(C)(C)N2C1=O` (mixture of isomers), which IC50 is on record?
**A.** The IC50 was 6.3 µM.

**Q.** Which IC50 does the source give for `CC(O)=C1C(=O)[C@@H]2[C@H]3CCCC[C@H]3C(C)(C)N2C1=O` (mixture of isomers) here?
**A.** Its IC50 is 0.63 µM.

**Q.** Which IC50 does the source give for `CC(=O)C1=C(O)[C@@H]2[C@H]3c4c[nH]c5cccc(c45)C[C@H]3C(C)(C)N2C1=O` [CYCLOPIAZONIC ACID] here?
**A.** Its IC50 is 0.01 µM.

**Q.** With `CC(O)=C1C(=O)N2c3ccccc3C(C)(C)N2C1=O` (mixture of isomers) as the molecule, how does the IC50 read?
**A.** The IC50 was 40 µM.

**Q.** For `COC(=O)[C@H]1NC(C)(C)[C@@H]2Cc3cccc4[nH]cc(c34)[C@H]12`, which IC50 is on record?
**A.** Its IC50 is greater than 50 µM.

**Q.** With `CC(O)=C1C(=O)N2[C@H]3CCCC[C@H]3C(C)(C)N2C1=O` (mixture of isomers) as the molecule, how does the IC50 read?
**A.** Its IC50 is 40 µM.

**Q.** With `C/C(O)=C1\C(=O)[C@H]2[C@H]3c4c[nH]c5cccc(c45)C[C@H]3C(C)(C)N2C1=O` as the molecule, how does the IC50 read?
**A.** The IC50 was 0.5 µM.
